Activity, MIC and log10cfu data for four compounds are collected here from ChEMBL document CHEMBL1649313, “T-2307 shows efficacy in a murine model of Candida glabrata infection despite in vitro trailing growth phenomena” (2010).

The structures appear in SMILES notation. Activity calls are given as the source filed them. The rule behind the calls is not given here. *1 amine or outer side, *2 acyl side, *3 side chain or, on linkers, in order; H or OH if unused. Where a SMILES comes first, the peptide text is derived from it. Bridges are numbered along the chain shown (N, C = ends). [ ]: non-standard residue; d: D form. The star is where a group is joined. hTyr(3S-OH,4S-OH,3'-OSO3H) = N[C@H](C(=O)O)[C@H](O)[C@@H](O)c1ccc(O)c(OS(=O)(=O)O)c1; Orn(4R-OH,5R-OH) = O=C([C@H](C[C@@H](O)[C@@H](O)N[*:3])N[*:1])[*:2]; Pro(3S-OH,4S-Me) = C[C@H]1CN[C@H](C(=O)O)[C@H]1O; X1 = CCCCCOc1ccc(-c2cc(-c3ccc(C(=O)*)cc3)no2)cc1; Gln(3R-OH) = NC(=O)C[C@@H](O)[C@H](N)C(=O)O; Hyp = O=C(O)[C@@H]1C[C@@H](O)CN1

Test [1] deals with Nakaseomyces glabratus. Put plainly: Antifungal activity against Candida glabrata ATCC 90030 assessed as growth inhibition at 0.0039 to 0.125 ug/ml after 48 hrs. It is filed as functional, organism-based. In short, it runs like this:
(§1)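 Inhibition curve in CLSI M27-A3 microdilution: RPMI 1640 with 0.2% glucose, MOPS-buffered to pH 7.0, final inoculum 1 × 10^3 cells/ml. OD600 was read on a microplate spectrophotometer at 24 h and 48 h. Percent inhibition was calculated relative to the growth-control well.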

The test system of test [2] is Nakaseomyces glabratus. In words: Antifungal activity against Candida glabrata ATCC 90030 assessed as growth inhibition at 0.0039 to 0.125 ug/ml after 24 hrs. It is filed as functional, organism-based. In short, it runs like this:
as §1

The subject of test [3] is Nakaseomyces glabratus. In words: Antifungal activity against Candida glabrata ATCC 90030 after 48 hrs by broth microdilution method in presence of 2% glucose. It is filed as functional. To be noted: ATCC 90030, 48 h. Put shortly: (§2)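 CLSI M27-A3 broth microdilution in RPMI 1640 (pH 7.0, 0.165 M MOPS) with glucose at 2%, 0.2%, 0.1%, 0.05% or 0.02%, or with 0.2% glycerol in place of glucose. Inoculum from 24-h SDA culture at 35°C, final 1 × 10^3 cells/ml. Incubated 48 h. MIC is the lowest concentration giving a prominent turbidity drop; OD600 also read against the growth control.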
(In broth dilution the organism is exposed to a series of concentrations in liquid medium.)

In test [4] the test system is Nakaseomyces glabratus. In words: Antifungal activity against Candida glabrata ATCC 90030 after 48 hrs by broth microdilution method in presence of 0.2% glucose. It is filed as functional. To be noted: ATCC 90030, 48 h. In short, it runs like this:
as §2

Test [5] deals with Nakaseomyces glabratus. In words: Antifungal activity against Candida glabrata ATCC 90030 after 48 hrs by broth microdilution method in presence of 0.1% glucose. It is filed as functional. To be noted: ATCC 90030, 48 h. In short, it runs like this: as §2
Test [6] concerns Nakaseomyces glabratus. Put plainly: Antifungal activity against Candida glabrata ATCC 90030 after 48 hrs by broth microdilution method in presence of 0.05% glucose. It is filed as functional. Conditions: ATCC 90030, 48 h. Put shortly: as §2
Test [7] relates to Nakaseomyces glabratus. In words: Antifungal activity against Candida glabrata ATCC 90030 after 48 hrs by broth microdilution method in presence of 0.02% glucose. Conditions: ATCC 90030, 48 h. It is filed as functional. Put shortly:
as §2

In test [8] the test system is Nakaseomyces glabratus. In words: Antifungal activity against Candida glabrata ATCC 90030 after 48 hrs by broth microdilution method in presence of 0.2% glycerol. It is filed as functional. To be noted: ATCC 90030, 48 h. Put shortly:
as §2

The test system of test [9] is Nakaseomyces glabratus. Put plainly: Antifungal activity against Candida glabrata ATCC 90030 infected in ICR mouse assessed as fungal load in kidney at 0.025 mg/kg/day, sc for 8 days measured on day 8. It is filed as functional. Conditions: route subcutaneous. In short, it runs like this:
(§3)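 Four-week-old male SPF ICR mice (n=5/group) were made neutropenic with cyclophosphamide 200 mg/kg ip on day −3 and 100 mg/kg on day +1. They were infected iv (tail vein) with 7.68 × 10^6 CFU/mouse in saline. Dosing was sc once daily for 8 days from 2 h post-infection; controls got saline. Day-8 kidney homogenates were plated on SDA with 0.1 mg/ml imipenem, 35°C, 5 days. Result is log CFU/kidneys, Dunnett test versus control.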

Test [10] deals with Nakaseomyces glabratus. In words: Antifungal activity against Candida glabrata ATCC 90030 infected in ICR mouse assessed as fungal load in kidney at 0.05 mg/kg/day, sc for 8 days measured on day 8. It is filed as functional. Conditions: route subcutaneous. In short, it runs like this: as §3
In test [11] the test system is Nakaseomyces glabratus. In words: Antifungal activity against Candida glabrata ATCC 90030 infected in ICR mouse assessed as fungal load in kidney at 0.1 mg/kg/day, sc for 8 days measured on day 8. It is filed as functional. To be noted: route subcutaneous. In short, it runs like this:
as §3

Test [12] deals with Nakaseomyces glabratus. In words: Antifungal activity against Candida glabrata ATCC 90030 infected in ICR mouse assessed as fungal load in kidney at 0.5 mg/kg/day, sc for 8 days measured on day 8. Conditions: route subcutaneous.
For test [13], the system named is Nakaseomyces glabratus. Put plainly: Antifungal activity against Candida glabrata ATCC 90030 infected in ICR mouse assessed as fungal load in kidney at 0.25 mg/kg/day, sc for 8 days measured on day 8. To be noted: route subcutaneous.
Test [14] relates to Nakaseomyces glabratus. Put plainly: Antifungal activity against Candida glabrata ATCC 90030 infected in ICR mouse assessed as fungal load in kidney at 0.125 mg/kg/day, sc for 8 days measured on day 8. To be noted: route subcutaneous.
For test [15], the system named is Nakaseomyces glabratus. In words: Antifungal activity against Candida glabrata ATCC 90030 infected in ICR mouse assessed as fungal load in kidney at 2.5 mg/kg/day, sc for 8 days measured on day 8. To be noted: route subcutaneous. It is filed as functional. In short, it runs like this:
(§4)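 Four-week-old male SPF ICR mice made neutropenic with cyclophosphamide ip, 200 mg/kg on day −3 and 100 mg/kg on day +1. Infected iv by tail vein with 7.68 × 10^6 CFU from an overnight SDA culture in saline. Dosed sc once daily for 8 days starting 2 h post-infection, 5 mice per group, saline controls. Kidneys harvested on day 8, homogenates plated on SDA with imipenem, 5 days at 35°C, log CFU counted, Dunnett test.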

Test [16] concerns Nakaseomyces glabratus. In words: Antifungal activity against Candida glabrata ATCC 90030 infected in ICR mouse assessed as fungal load in kidney at 5 mg/kg/day, sc for 8 days measured on day 8. It is filed as functional. Conditions: route subcutaneous. In short, it runs like this:
as §4

The test system of test [17] is Nakaseomyces glabratus. Put plainly: Antifungal activity against Candida glabrata ATCC 90030 infected in ICR mouse assessed as fungal load in kidney at 10 mg/kg/day, sc for 8 days measured on […]. To be noted: route subcutaneous. It is filed as functional.
Test [18] relates to Nakaseomyces glabratus. Put plainly: Antifungal activity against Candida glabrata ATCC 90030 after 48 hrs by Almar blue assay in presence of 0.2% glucosel. To be noted: ATCC 90030, 48 h.
For test [19], the system named is Nakaseomyces glabratus. Put plainly: Antifungal activity against Candida glabrata ATCC 90030 after 24 hrs by broth microdilution method in presence of 2% glucose. Conditions: ATCC 90030, 24 h. It is filed as functional.
Test [20] has as its system Nakaseomyces glabratus. In words: Antifungal activity against Candida glabrata ATCC 90030 after 24 hrs by broth microdilution method in presence of 0.2% glucose. Conditions: ATCC 90030, 24 h. It is filed as functional.
Test [21] relates to Nakaseomyces glabratus. In words: Antifungal activity against Candida glabrata ATCC 90030 after 24 hrs by broth microdilution method in presence of 0.1% glucose. It is filed as functional. Conditions: ATCC 90030, 24 h.
For test [22], the system named is Nakaseomyces glabratus. Put plainly: Antifungal activity against Candida glabrata ATCC 90030 after 24 hrs by broth microdilution method in presence of 0.05% glucose. It is filed as functional. Conditions: ATCC 90030, 24 h.
The test system of test [23] is Nakaseomyces glabratus. Put plainly: Antifungal activity against Candida glabrata ATCC 90030 after 24 hrs by broth microdilution method in presence of 0.02% glucose. It is filed as functional. To be noted: ATCC 90030, 24 h.
The subject of test [24] is Nakaseomyces glabratus. In words: Antifungal activity against Candida glabrata ATCC 90030 after 24 hrs by Almar blue assay in presence of 0.2% glucose. To be noted: ATCC 90030, 24 h.

Take `N=C(N)c1ccc(OCCCC2CCN(CCCOc3ccc(C(=N)N)cc3)CC2)cc1`: the result in [1] and in test [2] was Active. The MIC – broadly, the lowest concentration found to suppress growth – in test [3] was more than 0.125 µg/mL; in test [4] it was 0.0039 µg/mL; in test [5] it was 0.0039 µg/mL; in test [6], 0.001 µg/mL; in test [7] it was 0.001 µg/mL; in test [8], 0.0005 µg/mL. The log10cfu was 4.3 in test [9], 4 in test [10] and 3.86 in test [11].
Consider `C[C@@H]1[C@H](O)[C@@H](C)/C=C/C=C/C=C/C=C/C=C/C=C/C=C/[C@H](O[C@@H]2O[C@H](C)[C@@H](O)[C@H](N)[C@@H]2O)C[C@@H]2O[C@](O)(C[C@@H](O)C[C@@H](O)[C@H](O)CC[C@@H](O)C[C@@H](O)CC(=O)O[C@H]1C)C[C@H](O)[C@H]2C(=O)O` [AMPHOTERICIN B], for which the minimum inhibitory concentration (MIC) was 2 µg/mL in [3]; 2 µg/mL in test [4]; 2 µg/mL in test [5]; 2 µg/mL in test [6]; 2 µg/mL in test [7]; 1 µg/mL in test [8]. Further, the log10cfu in test [12] came to 2.93; in test [13] it was 4.53; in test [14], 4.61.
For the compound `OC(Cn1cncn1)(Cn1cncn1)c1ccc(F)cc1F` [FLUCONAZOLE], the MIC in [3] came out at 16 µg/mL; in test [4] it was 8 µg/mL; in test [5], 8 µg/mL; in [6] it was 8 µg/mL; in test [7] it was 4 µg/mL; in [8], 4 µg/mL. In addition, the MIC in test [18] turned out to be 16 µg/mL. Besides, the log10cfu in test [15] is given as 4.96; in test [16], 5.33; in [17] it was 4.62.
Consider `CCCCCOc1ccc(-c2cc(-c3ccc(C(=O)N[C@H]4C[C@@H](O)[C@@H](O)NC(=O)[C@@H]5[C@@H](O)[C@@H](C)CN5C(=O)[C@H]([C@H](O)CC(N)=O)NC(=O)[C@H]([C@H](O)[C@@H](O)c5ccc(O)c(OS(=O)(=O)O)c5)NC(=O)[C@@H]5C[C@@H](O)CN5C(=O)[C@H]([C@@H](C)O)NC4=O)cc3)no2)cc1` [MICAFUNGIN] (X1-[Orn(4R-OH,5R-OH)]T[Hyp][hTyr(3S-OH,4S-OH,3'-OSO3H)][Gln(3R-OH)][Pro(3S-OH,4S-Me)]; lactam 1-C), for which the MIC came to 0.125 µg/mL in test [8]; 0.0625 µg/mL in [19]; 0.0625 µg/mL in [20]; 0.0625 µg/mL in [21]; 0.0625 µg/mL in test [22]; 0.125 µg/mL in test [23]. The MIC in test [24] and in [18] was 0.0625 µg/mL in each case. The log10cfu is recorded as 3.59 in test [12], 5.21 in [13] and 5.13 in test [14].
